Test results reported in ChEMBL document CHEMBL4513216, “Probing the Open Global Health Chemical Diversity Library for Multistage-Active Starting Points for Next-Generation Antimalarials” (ACS Infect Dis, 2020).

Assay: Toxicity liver stage against HepG2, at 10uM
Type: cell-based
Parameters: test concentration 10 uM, cell line HepG2-A16-CD81EGFP
Settings: human, HepG2-A16-CD81EGFP cells; read-out: INHIBITION
Summary of the method: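 Uninfected HepG2-A16-CD81EGFP cells, 3 × 10^3 per well, 1536-well, plated on prespotted compound at 10 μM final, parasite-free screening media added to match infected plates; puromycin 10 μM positive, DMSO 0.5% negative; run in parallel with 48 h PbLuc assay at 37 °C, 5% CO2; viability by CellTiter-Glo luminescence, normalized to controls.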

COc1ccc(NC(=O)NCC(O)c2ccc(F)cc2F)c(OC)c1 (configuration not stated)
cytotoxicity at 10 µM: 2.79%

COc1ccc(-c2cnc3c(c2)CN(C2CC2)C(=O)CCN3)cc1
cytotoxicity at 10 µM: 4.09%

CCN1CC(C)(C)CN(C(=O)CCc2ccccc2)CC1=O
cytotoxicity at 10 µM: 0.305%

O=C(COc1ccccc1F)NCCC(O)c1ccco1 (configuration not stated)
cytotoxicity at 10 µM: -4.18%

O=C(Nc1ccc2c(c1)OCO2)N1CCN(CCn2ccnc2)CC1
cytotoxicity at 10 µM: -14.2%

CC(=O)NCc1noc2c1CN(Cc1cccs1)CC2
cytotoxicity at 10 µM: -5.18%

CS(=O)(=O)N1CCCC12CCCN(C(=O)c1ccno1)C2 (configuration not stated)
cytotoxicity at 10 µM: -172%

CC(=O)N1CCC2(C1)c1ccccc1S(=O)(=O)N2Cc1ccccc1 (configuration not stated)
cytotoxicity at 10 µM: -127%

COCC1CN(C(=O)CNC(C)=O)Cc2ncnn2C1 (configuration not stated)
cytotoxicity at 10 µM: -12.4%

CN(C)c1nccnc1C1CCN(c2cnccn2)CC1
cytotoxicity at 10 µM: 4.58%

CN1CCCCC1c1cncc(N2CCC(O)CC2)n1 (configuration not stated)
cytotoxicity at 10 µM: 2.54%

O=C(CC(SC1CCCCC1)C(=O)O)c1ccc(Cl)cc1 (configuration not stated)
cytotoxicity at 10 µM: 3.16%

CC(C)Cc1noc(CNc2ccccc2CC(=O)N(C)C)n1
cytotoxicity at 10 µM: 0.489%

CCCC(C)(C)NC(=O)CCN1CCOC1=O
cytotoxicity at 10 µM: -8.94%

CC(C)c1cc(NC(=O)Cn2ccc(=O)c3ccccc32)[nH]n1
cytotoxicity at 10 µM: -146%

CNS(=O)(=O)c1ccccc1N1CCN(C(=O)NC(C)C)CC1
cytotoxicity at 10 µM: 9.44%

COc1cc(NC(=O)NC2CCCC2)ccc1N1CCOC1=O
cytotoxicity at 10 µM: -7.09%

CN(Cc1ccsc1)C(=O)c1cc(S(=O)(=O)N(C)C)ccc1Cl
cytotoxicity at 10 µM: 15%

CCC(=O)NCC(=O)NCC(C)(C)c1cccc(Br)c1
cytotoxicity at 10 µM: -2.32%

O=C(c1ccc(-n2ccnc2)nn1)N1CCCC1CCc1ccccc1 (configuration not stated)
cytotoxicity at 10 µM: 8.57%

CCc1nnc2ccc(NCC3(N4CCCCC4)CCOCC3)nn12
cytotoxicity at 10 µM: -8.39%

CC1C(=O)Nc2cccnc2N1S(=O)(=O)c1ccc(C#N)c(Cl)c1 (configuration not stated)
cytotoxicity at 10 µM: -6.75%

CCC(NC(=O)NCc1cccc(N(C)C)n1)c1ccccc1OC (configuration not stated)
cytotoxicity at 10 µM: 29.1%

COCCN1CCN(CC(=O)N(C)Cc2cccc(F)c2)CC1C (configuration not stated)
cytotoxicity at 10 µM: -151%

CN1CCCN(C(=O)c2cccn2-c2ccc3c(c2)OCCO3)CC1
cytotoxicity at 10 µM: 1.03%

NC(=O)CN(C(=O)C1Cc2cc(Cl)ccc2O1)C1CCCC1 (configuration not stated)
cytotoxicity at 10 µM: 10.1%

CN(Cc1nnc(C2CC2)n1C)S(=O)(=O)c1ccccc1C#N
cytotoxicity at 10 µM: 14.9%

CN(C)C(=O)C1CN(Cc2ccc(C#N)cc2)c2ccccc2O1 (configuration not stated)
cytotoxicity at 10 µM: 6.47%

Cc1cccc(OCc2nnc(SCC3CCCN(C)C3)o2)c1 (configuration not stated)
cytotoxicity at 10 µM: -2.8%

CC(C)n1c(C2CCCN(CCS(C)(=O)=O)C2)nc2ccccc21 (configuration not stated)
cytotoxicity at 10 µM: -10.4%

NC(=O)C1CCN(Cn2nc(-c3ccc(F)cc3)oc2=O)CC1
cytotoxicity at 10 µM: -19.6%

CNS(=O)(=O)c1ccc(C(=O)NC2CCOc3ccccc32)o1 (configuration not stated)
cytotoxicity at 10 µM: -9.26%

Cc1cccc(OCCC(=O)N(C)CCNS(C)(=O)=O)c1C
cytotoxicity at 10 µM: 3.35%

CC(=O)N1C[C@@H]2CN(S(=O)(=O)C3CC3)CCO[C@@H]2C1
cytotoxicity at 10 µM: -107%

CS(=O)(=O)NCc1cc(-c2cc(F)cc(F)c2)nc(N2CCCC2)n1
cytotoxicity at 10 µM: -1.53%

CCC[C@H]1CN(S(=O)(=O)c2ccc(Cl)cc2)C[C@@H]1NC(C)=O
cytotoxicity at 10 µM: -12.4%

CS(=O)(=O)N1CCC(c2nccn2Cc2ccccn2)CC1
cytotoxicity at 10 µM: -14.6%

Cc1nn(C)c(C)c1CN1CCCC(c2ccc(C(=O)O)cc2)C1 (configuration not stated)
cytotoxicity at 10 µM: -8.82%

O=C(c1ncc[nH]1)N1CCC(n2cc(-c3ccccn3)nn2)CC1
cytotoxicity at 10 µM: 4.95%

CC(C)c1nccc(CN(C)Cc2cccc(-n3cccn3)c2)n1
cytotoxicity at 10 µM: -2.44%

CS(=O)(=O)Cc1nc(CCc2ccccc2)nn1-c1ccccn1
cytotoxicity at 10 µM: 3.36%

CCCN(CC)Cc1ccc(C(=O)NCC2COCCO2)c(=O)[nH]1 (configuration not stated)
cytotoxicity at 10 µM: 4.78%

Cc1nonc1OCCNc1ncnc2sc3c(c12)CCNC3
cytotoxicity at 10 µM: -1.69%

CCc1cnc(N)nc1NCCCN1CCCCC1CO (configuration not stated)
cytotoxicity at 10 µM: -0.0414%

CCn1cc(S(=O)(=O)NC2CCCN(CCCc3ccccc3)C2)cn1 (configuration not stated)
cytotoxicity at 10 µM: 8.08%

Cc1ccc2[nH]c(C(=O)NCCCn3ccnn3)c(C)c2c1
cytotoxicity at 10 µM: 5.36%

COc1cc(F)ccc1-c1ncccc1NC(=O)C(C)C
cytotoxicity at 10 µM: 1.23%

CCn1c(CN(C)C)nnc1C1CCN(Cc2ccccc2)CC1
cytotoxicity at 10 µM: -11.6%

Cc1ccc(C(NC(=O)CC2CCN(C(C)C)CC2)C(=O)O)cc1 (configuration not stated)
cytotoxicity at 10 µM: -9.99%

Cc1nn(C)cc1CNC(=O)c1cn(CCC2CCCCN2)nn1 (configuration not stated)
cytotoxicity at 10 µM: -6.15%

CCN(c1ccc(C(=O)N2CCCC2)cc1)S(=O)(=O)CC
cytotoxicity at 10 µM: -9.75%

CC(C)c1nc2c(n1C)CCN(Cc1nc(-c3ccco3)no1)C2
cytotoxicity at 10 µM: -0.403%

Cc1cnn(CCNCc2nc(CNC(=O)c3ccccc3)no2)c1
cytotoxicity at 10 µM: -5.92%

CC(C)c1nc2c(n1C)CCN(Cc1cccc(OCC(N)=O)c1)C2
cytotoxicity at 10 µM: -7.24%

CCn1cc(CN2CCCN(C(=O)c3sc(C)nc3C)CC2)cn1
cytotoxicity at 10 µM: -14.4%

CN(Cc1nnc(C2CC2)n1C)C1CCN(CCc2cnn(C)c2)C1 (configuration not stated)
cytotoxicity at 10 µM: -4.02%

COc1ccc(CC(=O)N2CCCC(n3cc(C)cn3)C2)c(OC)c1 (configuration not stated)
cytotoxicity at 10 µM: -8.66%

Cc1nc(CC(=O)N2CCCCC2Cn2cccn2)cs1 (configuration not stated)
cytotoxicity at 10 µM: -1.55%

CC(NC(=O)N(C)CCOc1ccccc1F)c1nncn1C (configuration not stated)
cytotoxicity at 10 µM: -9.92%

Cc1nccc(C(=O)N2CCCC2c2c(C)nn(C)c2C)n1 (configuration not stated)
cytotoxicity at 10 µM: -2.42%

Cc1ccccc1CNC(C)c1ccc(OCC(=O)NC2CC2)cc1 (configuration not stated)
cytotoxicity at 10 µM: -6.97%

Cc1cc(C)n(C2CN(CC(=O)NC3CCS(=O)(=O)C3)C2)n1 (configuration not stated)
cytotoxicity at 10 µM: -9.41%

Cc1noc(C2CCN(C(=O)c3ccc(N(C)C)nc3)CC2)n1
cytotoxicity at 10 µM: -5.95%

Cc1noc(C2CCN(C(=O)CN(C)c3ccc(Cl)cn3)CC2)n1
cytotoxicity at 10 µM: -6.98%

CC(Cn1ccnc1)NC(=O)NCCNC(=O)C(C)C (configuration not stated)
cytotoxicity at 10 µM: -3.51%

N#Cc1cn(C2CC2)c(=O)n(CC(O)c2ccc(OC(F)F)cc2)c1=O (configuration not stated)
cytotoxicity at 10 µM: -2.22%

CS(=O)(=O)N1CCCCCC1C1CCN(c2ncccn2)CC1 (configuration not stated)
cytotoxicity at 10 µM: -7.98%

CC(NC(=O)N1CCCN(Cc2cccs2)CC1)c1cccnc1 (configuration not stated)
cytotoxicity at 10 µM: -8.83%

COCCN1CCN(Cc2cccc(OCC(N)=O)c2)CC1C (configuration not stated)
cytotoxicity at 10 µM: 2.43%

c1cc(CN2CCN(Cc3cscn3)CC2)cs1
cytotoxicity at 10 µM: 2.45%

CC1(C(=O)N2CCOCC2)CNCCO1 (configuration not stated)
cytotoxicity at 10 µM: 1.2%

Cc1ccc(CN(Cc2ccncc2)C2CC(C)(C)NC(C)(C)C2)o1
cytotoxicity at 10 µM: -12.3%

O=C(C[C@@H]1COC[C@H]2CN(C(=O)c3ccccn3)C[C@@H]12)N1CCCC1
cytotoxicity at 10 µM: -104%

c1cncc(CN2CCc3ncnc(C4CC4)c3CC2)c1
cytotoxicity at 10 µM: -129%

O=C1C(NCc2ccc3c(c2)CCO3)CCN1Cc1ccccc1 (configuration not stated)
cytotoxicity at 10 µM: 6.39%

Cc1ccc(CN2CCC[C@]3(C(=O)O)CN(C)C[C@@H]3C2)s1
cytotoxicity at 10 µM: -106%

CCCS(=O)(=O)N1C[C@@H]2COC[C@]2(CN2CCOCC2)C1
cytotoxicity at 10 µM: 1.86%

CN(C)CC(=O)N1CCc2ncnc(-c3cncnc3)c2CC1
cytotoxicity at 10 µM: -2.42%

Cc1cccc(CN2CCc3ncnc(C)c3CC2)n1
cytotoxicity at 10 µM: -17.4%

COCCN1CCC2(COCc3cnc(-c4ccccc4)nc32)C1 (configuration not stated)
cytotoxicity at 10 µM: -111%

CN(C)C(=O)N1C[C@H]2CC[C@@H](C1)N(C(=O)CCCn1cncn1)C2
cytotoxicity at 10 µM: -12.2%

CNc1nc(C(=O)N2C[C@@H]3CC[C@H]2CN(S(C)(=O)=O)C3)cs1
cytotoxicity at 10 µM: 0.977%
